A short description of this series: Toxicity liver stage against HepG2, at 10uM. Also noted: test concentration 10 uM, cell line HepG2-A16-CD81EGFP. It is filed as cell-based. The conditions noted are these: human, HepG2-A16-CD81EGFP cells; read-out: INHIBITION
In short, it runs like this: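 Uninfected HepG2-A16-CD81EGFP cells, 3 × 10^3 per well, 1536-well, plated on prespotted compound at 10 μM final, parasite-free screening media added to match infected plates; puromycin 10 μM positive, DMSO 0.5% negative; run in parallel with 48 h PbLuc assay at 37 °C, 5% CO2; viability by CellTiter-Glo luminescence, normalized to controls.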
`NCc1ccc(Oc2cccc(Cl)c2Cl)nc1`: the cytotoxicity at 10 µM came out at 4.75%. With `CN1CCc2c(C#N)c(NCCCN3CCOCC3)n3cnnc3c2C1` the figure was -7.14%; with `COC(=O)c1cc(C(=O)N2CCCC(C)C2)n(-c2ccccc2)n1` (configuration not stated), -11.9%; with `O=C1CCCCN1CCc1nc(C2(c3ccc(F)cc3)CCOC2)no1` (configuration not stated), 3.82%. Next, `c1csc(-c2nc(CN3CCCCC3Cn3cccn3)co2)c1` (configuration not stated): 3.22%.

As for `Cc1ccc(-c2nc(CN3CCOCS3(=O)=O)c(C)o2)cc1`, the cytotoxicity at 10 µM was -0.724%. Consider `Cc1cc(C(=O)N2CCN(Cn3cc(Cl)cn3)CC2)c(C)o1`, for which the cytotoxicity at 10 µM turned out to be 10.9%. Next, `CCN(CC(=O)NC(C)C)S(=O)(=O)N1CCCC(C)C1` (configuration not stated): 2.77%. With `CC(C)(C)CC(NC(=O)N1CCS(=O)(=O)CC1)C(F)(F)F` (configuration not stated) the figure was 0.106%. With `CCc1oc(C(=O)NC(C)Cc2cnccn2)cc1CN1CCCC1` (configuration not stated) the figure was -5.28%. As for `CN(C)c1ccc2c(c1)CN(C(=O)c1c[nH]cn1)C2c1cnco1` (configuration not stated), the cytotoxicity at 10 µM was -0.234%. With `CCc1nc(CN(C)C2CCN(Cc3nc(C4CC4)no3)C2)no1` (configuration not stated) the figure was 14.9%; with `c1cncc(-c2nc3c(c(NCC4(c5ccncc5)CC4)n2)CCC3)c1`, 7.77%; with `Cc1cc(Nc2ccccn2)nc(C2CCCN(CCO)C2)n1` (configuration not stated), 1.26%. Next, `Cc1c(C(C)NC(=O)Nc2ccc(F)c(F)c2)cnn1C` (configuration not stated): -46.8%.

On to `O=C(NCCc1cccnc1)C1CCCN(Cc2ccco2)C1` (configuration not stated), for which the cytotoxicity at 10 µM is -3.98%. With `COc1cccc2c1OCC(C(=O)N1CCN(C3CCSCC3)CC1)C2` (configuration not stated) the figure was -1.62%; with `CCc1oc(C(=O)N2CCCC(c3nnn[nH]3)C2)cc1C` (configuration not stated), 9.09%. Next, `COc1cc(CN(C)C(=O)NCc2ccccn2)ccc1SC`: -8.42%; `CC(C)C1CN(C(=O)c2ccccc2)CCS1` (configuration not stated): 1.62%. As to `CNc1ncc(C(=O)N2CCOC(C(=O)N3CCCCCC3)C2)cn1` (configuration not stated), the cytotoxicity at 10 µM was -8.29%.

Consider `Cn1cccc1C(=O)N1CCN(Cc2cccnc2)c2ncccc2C1`, for which the cytotoxicity at 10 µM was 10.9%.

As for `CN(Cc1cnn(C)c1)CC(O)c1ccc2c(c1)OCO2` (configuration not stated), the cytotoxicity at 10 µM was -9.98%.

For `Cc1ncc(CO)c(CN2CCCC2c2nc3c(C)cccc3[nH]2)c1O` (configuration not stated), the cytotoxicity at 10 µM was 0.414%. Consider `Cc1c[nH]nc1C1CCCCN1C(=O)CCn1nccc1C` (configuration not stated), for which the cytotoxicity at 10 µM was -6.39%. Next, `CN1CCN(C2CCN(c3ccnc(-c4ccccc4)n3)CC2)C1=O`: 59.7%.

As for `Clc1ccc(N2CCN(CCCN3CCCCC3)CC2)nc1`, the cytotoxicity at 10 µM turned out to be 0.563%. Turning to `NC(=O)C1Cc2ccccc2CN1CCC(=O)N1CCc2ccccc21` (configuration not stated), the cytotoxicity at 10 µM was -4.23%. `N#Cc1cccc(OCCN2CCCC2C(=O)Nc2nccs2)c1` (configuration not stated): the cytotoxicity at 10 µM was determined as 2.94%.

`N#CCCN(CC(=O)Nc1ccc(Br)cc1Cl)Cc1cccnc1`: the cytotoxicity at 10 µM was found to be 11%.

Consider `Cc1ccc(OCCCC(=O)Nc2nonc2C)cc1C`, for which the cytotoxicity at 10 µM amounted to 7.03%. Next, `Cc1cc(C2CCCN2S(=O)(=O)c2cnn(C)c2)on1` (configuration not stated): -5.22%. Next, `CCCc1n[nH]c(C2CN(C(=O)c3cccnc3N(C)C)CCO2)n1` (configuration not stated): -2.91%; `Cc1ccc(-c2nc(CN3CCCCC3Cn3cncn3)no2)cc1` (configuration not stated): -0.403%; `COc1c(C2CCCN2C(=O)c2cc(C3CC3)on2)c(C)nn1C` (configuration not stated): -2.87%. In the case of `Cc1ccc(C)c(OCc2cc(C(=O)N(C)Cc3nonc3C)no2)c1`, the cytotoxicity at 10 µM is -5.83%. Next, `CN1CCc2c(C#N)c(NCc3cccnc3)n3cnnc3c2C1`: 11.2%; `O=C(NC[C@H]1OC[C@@H]2CN(Cc3ccco3)CC[C@@H]21)c1cscn1`: -145%. With `CC(NCc1ccc(OCC(N)=O)cc1)c1ccc(Cl)cc1` (configuration not stated) the figure was 11.2%. Take `O=C(COc1cccc(Br)c1)N1CCN(c2nccs2)CC1`: the cytotoxicity at 10 µM was -1.53%. Next, `CCOc1ccc(NC(C)=O)cc1S(=O)(=O)Nc1ccon1`: -10.8%; `CN(C)CCNC(=O)CCC1CCN(C(=O)c2ccc(O)cn2)CC1`: 1.23%; `O=C(NCC(O)CN1CCc2ccccc2C1)Nc1cccnc1` (configuration not stated): 3.2%. Next, `CCn1nccc1CNC(=O)C1CCCC1`: -18.5%; `O=C(NC1CCN(c2cccc(C(F)(F)F)n2)CC1)C1CC1`: -0.432%; `CN(Cc1cccnc1)C1COC2(CCN(Cc3nccs3)CC2)C1` (configuration not stated): 6.37%. With `CC(C)Oc1ncccc1CNC(=O)c1ccccn1` the figure was -21.3%; with `Cc1nccn1CC1CCN(C(=O)c2ccccc2)CC1`, -4.17%; with `CN1C[C@H]2CNC[C@@]2(C(=O)NC2CCN(c3ncccc3C#N)CC2)C1`, -0.766%. Consider `COCCN1C[C@@H](C)[C@@]2(COCCN(C(=O)c3ccoc3)C2)C1`, for which the cytotoxicity at 10 µM came to 7.4%. Next, `CC(C)c1nc(CC(=O)Nc2nc(CN3CCCCCC3)cs2)cs1`: 6.02%; `Cc1nc(CN2CCOC(CNc3cccnn3)C2)oc1C` (configuration not stated): -7.94%. Next, `COc1ccc(OC)c(C2CCN(CC(C)(C)N3CCOCC3)C2)c1` (configuration not stated): -0.359%; `Cc1ccc2oc(C(=O)N3CCCC(n4cccn4)C3)cc2n1` (configuration not stated): -3.89%. Next, `c1cnc(N2CC3(CCN(C4CCOC4)CC3)c3ccccc32)nc1` (configuration not stated): -4.2%.

Turning to `Cc1noc(CCCC(=O)NCC(c2ccco2)N2CCCC2)n1` (configuration not stated), the cytotoxicity at 10 µM is -0.363%. As for `CCc1cnc(CNC(=O)N2CCCC(C(=O)NC)C2)s1` (configuration not stated), the cytotoxicity at 10 µM came to 19.8%. For the compound `COCCCN1CC2(CCN(C(=O)Cc3csc(C)n3)CC2)CC1=O`, the cytotoxicity at 10 µM was 5.06%. Turning to `OC1(CNCc2csc(-c3ncccn3)n2)CCCNC1` (configuration not stated), the cytotoxicity at 10 µM was -10.7%. With `CC(NCc1cnn(C)c1)c1ccc(OCc2nccn2C)cc1` (configuration not stated) the figure was -7.16%; with `Cn1c(Cn2ncc(N3CCCC3)cc2=O)nc2ccccc21`, 5.65%. With `CC(C)Cc1nc(CN2CCc3onc(-c4cccc(F)c4)c3C2)no1` the figure was 2.3%; with `CC(Cn1cncn1)NCc1nncn1C1CCCCC1` (configuration not stated), -10.4%. Take `CC(C)CC(N)C1=NC(=C2N=CN=N2)NO1` (configuration not stated): the cytotoxicity at 10 µM is 10.6%. With `CN1CCN(C2CCN(CCOc3ccccc3)CC2)C1=O` the figure was -2.15%.

Take `CC(C)c1nnc2n1CC(CNCc1nc3ccccc3o1)CC2` (configuration not stated): the cytotoxicity at 10 µM was -1.85%. With `COCC1COCCC12CCN(C(=O)COc1ccccc1C)CC2` (configuration not stated) the figure was 2.08%; with `COCC1CC2(CCN(Cc3cccnc3)CC2)CN1c1ncccn1` (configuration not stated), 3.71%. Next, `COC(=O)NCC(=O)N(C)Cc1csc(-c2cccs2)n1`: -2.67%; `CS(=O)(=O)NCc1nnc2n1CCN(Cc1nccs1)C2`: -75.7%; `CCNc1nc(C)c(C(=O)N(C)Cc2nc(-c3ccncc3)no2)s1`: 1.41%. Next, `CC(C)NC(=O)N1CCCC(Cn2cc(-c3ccc(F)cc3)nn2)C1` (configuration not stated): 12.5%.

The values are drawn from ChEMBL document CHEMBL4513216, “Probing the Open Global Health Chemical Diversity Library for Multistage-Active Starting Points for Next-Generation Antimalarials” (ACS Infect Dis, 2020).
